# High-throughput results (PubChem BioAssay)
# CHRM1 agonist: human M1 muscarinic receptor agonists, primary screen, Fluo-8 calcium fluorescence, CHO-K1 cells, HTS. Muscarinic acetylcholine receptor M1 (Homo sapiens), P11229. CHO-K1 hM1, agonist mode; 0% DMSO, 100% acetylcholine EC100. activation, % at 3 µM. 360,000 tested, 0.33% active. AID 588814, 2011;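 active = activation above the run's mean compound activation plus 3 SD, cut at about 16% in these data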;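 also: peak over basal fluorescence ratio within a 140 s kinetic read after compound addition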
# Target sequence (P11229 whole entry, looked up): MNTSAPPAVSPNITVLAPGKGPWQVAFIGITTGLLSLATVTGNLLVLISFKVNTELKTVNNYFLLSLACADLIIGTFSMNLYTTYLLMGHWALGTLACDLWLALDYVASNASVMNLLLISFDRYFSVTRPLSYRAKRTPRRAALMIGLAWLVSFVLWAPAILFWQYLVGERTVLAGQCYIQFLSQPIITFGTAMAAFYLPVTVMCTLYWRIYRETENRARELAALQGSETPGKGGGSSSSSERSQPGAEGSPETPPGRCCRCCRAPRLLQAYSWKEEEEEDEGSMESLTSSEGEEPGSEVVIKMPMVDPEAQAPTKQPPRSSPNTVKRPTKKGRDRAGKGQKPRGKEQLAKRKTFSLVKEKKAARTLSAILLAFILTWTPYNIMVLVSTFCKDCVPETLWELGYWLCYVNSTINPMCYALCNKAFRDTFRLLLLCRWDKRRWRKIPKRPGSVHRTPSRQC
# M1 PAM: human M1 muscarinic receptor positive allosteric modulators, primary screen, CHO-K1 cells, Fluo-8 calcium fluorescence, 1536-well; activation, % at 3 µM; CHO-K1 hM1, ACh EC20; 0% = ACh EC20, 100% = maximal ACh; 360,000 tested, 0.088% active; Muscarinic acetylcholine receptor M1 (Homo sapiens), P11229; in the data active = activation above about 19%, passing the limit was not always enough
# CHRM5 PAM: human M5 muscarinic receptor positive allosteric modulators, primary screen, CHO-K1 cells, Fluo-8 calcium fluorescence; Muscarinic acetylcholine receptor M5 (Homo sapiens), P08912; CHO-K1 hM5, ACh EC20 PAM; 0% = ACh EC20, 100% = ACh EC100; activation, % at 3 µM; 360,000 tested, 0.3% active; AID 624038, 2012;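 active = activation above the run cutoff, the mean activation of all test compounds plus 3 SD, cut at about 18% in these data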
#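 Assay system: CHO-K1 hM5 cells / Incubation: Fluo-8 loading 80 min at 37 °C plus 30 min room temperature / Technique: Fluo-8 calcium dye fluorescence, kinetic read / Repeats: single replicate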
# CHRM1 antagonist: human M1 muscarinic receptor antagonists, primary screen, CHO-K1 cells, Fluo-8 calcium fluorescence, 1536-well. Muscarinic acetylcholine receptor M1 (Homo sapiens), P11229. CHO-K1 hM1, ACh EC80 antagonist. inhibition, % at 3 µM. 360,000 tested, 1.3% active;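 active = percent inhibition above its own plate's cutoff, namely the mean of that plate's compound wells plus 3 SD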;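 also: peak over basal fluorescence ratio during 140 s after agonist addition; 0% = ACh EC80 plus DMSO and 100% = DMSO alone without agonist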
# CHRM5 agonist: human M5 muscarinic receptor agonists, primary screen, CHO-K1 cells, Fluo-8 calcium fluorescence | CHO-K1 hM5 cells; 0% DMSO wells, 100% maximal acetylcholine response | Muscarinic acetylcholine receptor M5 (Homo sapiens), P08912 | AID 624037, 2012 | activation, % at 3 µM | 360,000 tested, 0.19% active;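 active = activation above the run's mean over test compounds plus 3 SD, cut at about 23% in these data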;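 also: signal is peak over basal fluorescence ratio across the kinetic read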
# CHRM5 antagonist: human M5 muscarinic receptor antagonists, primary screen, CHO cells, Fluo-8 calcium fluorescence; CHO-hM5 cells, ACh EC80; inhibition, % at 3 µM; 360,000 tested, 0.59% active; AID 624040, 2012;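 active = inhibition above a per-plate cutoff, the mean of that plate's test compounds plus 3 SD, cut at about 27% in these data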;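 also: 0% = acetylcholine EC80 with DMSO and 100% = DMSO without agonist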
# * hit, by the source's call. This is a sample that favours compounds with a hit; in the whole collection about 2.1% have one here.
SMILES,CHRM1 agonist,M1 PAM,CHRM5 PAM,CHRM1 antagonist,CHRM5 agonist,CHRM5 antagonist
CCN(CC1CCCN(CCc2cccc(F)c2)C1)C(=O)c1ccc(CSC)o1 (configuration not stated),-6.8,-24.0,-8.2,60.8*,-7.7,0.1
CN1C(=O)/C(=C/c2ccccc2OCc2ccc(C(=O)O)cc2)NC1=S,-4.6,-2.9,-11.7,6.2,-4.0,21.7
Cc1nc2c(=O)n(C)c(=O)n(C)c2nc1Cl,-7.4,-1.9,-12.4,9.7,-2.9,28.2*
CN(N=C(c1ccccc1)c1ccccc1)c1ccccc1,0.9,5.2,6.2,-5.5,4.4,1.6
C=CCn1c(SCC(=O)Nc2nc(C)cs2)nnc1C(C)NC(=O)c1ccccc1Cl (configuration not stated),-3.2,-8.6,-1.6,47.0*,0.7,-2.8
COc1ccc(C(=O)NC(=S)Nc2ccc(CN3CCCCC3)cc2)cc1Cl,-6.7,-21.5,-26.3,29.3*,-14.6,13.8
Cc1onc(-c2ccccc2)c1C(=O)NNC(=O)c1ccccc1O,-2.6,3.7,-2.5,-6.1,-0.6,-2.4
CC(OC(=O)Cc1c[nH]c2ccccc12)C(=O)Nc1ccccc1F (configuration not stated),-1.0,0.6,-0.1,0.8,3.4,-2.0
CC1=Nc2ccccc2/C1=C/c1sc(=N)n(-c2nccs2)c1O,7.8,-11.7,-25.2,34.4*,9.7,25.4
Cn1c(CCN2CCN(c3ccccn3)CC2)nc2cc(NS(=O)(=O)c3ccc(Cl)cc3)ccc21,-0.8,-24.2,-15.8,98.1*,-6.6,27.4*
O=C1NC(=S)N/C1=C\c1ccc(Oc2ccc(C(F)(F)F)cc2[N+](=O)[O-])c(Cl)c1,-1.5,3.0,19.4*,-26.9,3.4,-9.4
C[C@@]12C(=O)Nc3ccc(Br)cc3C(=O)N1[C@H]1c3ccccc3OC[C@@H]1[C@@H]2c1ccccc1,-3.8,-13.8,-21.4,26.6*,2.6,15.3
COc1ccc(S(=O)(=O)N2CCOCC2)cc1NC(=O)c1ccc(-n2nc(C)cc2C)cc1,0.1,12.7,-0.3,-14.0,3.1,0.1
Cc1ccc2c(c1)c(N=O)c(O)n2Cc1ccc(Cl)cc1,-1.8,-6.2,-3.7,3.6,1.0,2.3
Cc1sc2ncnc(SCC(=O)c3cccs3)c2c1C,-3.5,5.0,-8.9,-5.9,-0.1,7.9
Cc1ccc(-n2nc3c(=O)n(CC(=O)NCc4cccs4)nc(C)c3c2C)cc1,-11.3,2.3,0.1,-4.1,-4.4,4.0
CCN(CC)CCNC(=O)c1sc2nc(-c3ccccc3)cn2c1C,-11.6,6.7,0.4,-8.7,-3.0,-3.0
CNCCCC1Sc2ccccc2Oc2ccccc21 (configuration not stated),-5.9,-21.6,-35.6,33.1*,-14.1,13.3
Cc1nnc(Nc2ccc(C(=O)N3CCOCC3)cc2)c2ccccc12,0.1,27.1*,6.1,-44.7,1.5,-8.7
CC(C)CSC1=NSC2=NC(=O)/C(=C\c3ccccc3)C(=N)N12,-2.6,-5.8,4.0,14.9,3.6,5.0
Cc1ccc(Nc2cc(C)nc(N3CCOCC3)n2)c(C)c1,-12.7,1.8,-4.7,-3.5,-7.3,1.9
CCC1(c2ccccc2)NC(=O)N(CC(=O)Nc2cccnc2Cl)C1=O (configuration not stated),4.1,13.6,-1.1,-10.5,4.3,-1.0
CCOC(=O)C1CCCN(CCC(=O)Nc2ccc3c(c2)CCC3)C1 (configuration not stated),23.1*,-7.5,-6.2,-5.0,0.8,1.8
O=C(NCC1CC1)c1onc(CSc2ccncc2)c1C(=O)NCC1CC1,-0.1,17.2,-0.5,-10.9,-0.4,6.3
COc1ccc(-c2nc3ccccc3nc2-c2ccc(OC)c(OC)c2)cc1OC,-1.2,2.1,-7.2,-1.4,-13.1,38.6*
SMILES,CHRM1 agonist,M1 PAM,CHRM5 PAM,CHRM1 antagonist,CHRM5 agonist,CHRM5 antagonist
C[N+]1(C)CCCC(OC(=O)C(O)(c2ccccc2)c2ccccc2)C1 (configuration not stated),-8.7,-25.6,-18.6,99.4*,-1.6,98.9*
CCOC(=O)C1=C(C)N(c2ccccc2)C(=O)NC1c1cccc([N+](=O)[O-])c1 (configuration not stated),-8.9,-23.2,-18.2,68.1*,-4.9,39.4*
O=C(Nc1ccc(Cl)cc1)N1CCC(c2nc(-c3ccccc3Cl)no2)CC1,0.4,-16.6,-24.0,19.9*,-4.3,22.1
CCCCNC(=O)CN1C(=O)CSc2ccc(S(=O)(=O)N3CCOCC3)cc21,-1.6,3.0,-2.4,-6.8,1.1,4.2
O=c1oc2cc(O)ccc2cc1-c1nc2ccccc2o1,53.8*,-18.7,-20.5,25.6,26.9*,20.1
Cc1ccc(S(=O)(=O)Nc2ccc3c(c2)nc(CCN2CCCCC2)n3C)cc1,-7.4,-11.4,6.5,15.2,-15.9,4.2
Nc1nc(N)c2c(ccc3c2ccn3Cc2cccc([N+](=O)[O-])c2)n1,-13.1,-30.7,-5.0,42.7*,-8.2,1.5
Cc1nc2ccc(NC(=O)c3cc(S(=O)(=O)N(C)c4ccccc4)ccc3Cl)cc2s1,1.6,-11.1,-16.2,20.6,12.1,29.2*
Cc1c(CCOC(=O)C23CC4CC(CC(C)(C4)C2)C3)sc[n+]1Cc1ccccc1,-5.4,-22.7,-23.4,99.8*,-5.8,98.4*
Cc1c(CN2CCC(CO)(Cc3cccc(C(F)(F)F)c3)CC2)c2ccccc2n1C,-8.3,-26.1,10.3,25.6*,0.4,-15.1
O=C(c1cccnc1)N1N=C(C2CCCCC2)CC1(O)C(F)(F)F (configuration not stated),-14.0,12.8,11.0,-10.8,-3.6,-0.3
COc1cccc(OCc2cc(C(=O)N3CCN(C4CCCCC4)C(=O)C3)no2)c1,-4.0,-4.7,-4.5,2.9,5.3,11.7
CN(C)CC/C=C1/c2ccccc2COc2ccc(CC(=O)O)cc21,-8.9,-9.0,-10.6,-2.2,-1.8,6.9
C=CCN(CC(O)c1cccc([N+](=O)[O-])c1)C(C)CCc1ccccc1 (configuration not stated),-7.2,-24.4,-35.6,39.0*,-21.4,17.6
O=C(NCC(c1ccco1)N1CCCC1)c1ccccc1F (configuration not stated),-6.9,3.5,-2.0,-8.7,-6.2,-8.3
Cc1cccc(N(C(=O)CCC(=O)Nc2cccnc2)C(C(=O)NC2CCCC2)c2ccncc2)c1 (configuration not stated),-3.0,-1.0,-8.7,4.5,-5.1,1.2
Cc1ccc(OCC(=O)OCC(=O)Nc2sccc2C(N)=O)cc1C,-1.8,-13.5,-17.7,22.4,10.1,32.3*
